# mABHD4 FP: ABHD4 inhibitors, primary screen, biochemical, fluorescence polarization, mouse. hit rate 0.54% among 370,000. purified mABHD4, FP-Rh probe fluorescence polarization. inhibition, % at 8.92 µM. (Lyso)-N-acylphosphatidylethanolamine lipase (Mus musculus), Q8VD66;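 active = inhibition exceeding the mean over every tested compound plus 3 SD, cut at about 30% in these data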
#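 System: mouse ABHD4 enzyme, wild type / Medium: HEPES pH 7.0, NaCl, Pluronic buffer / Reagent: FP-Rh activity-based fluorescent probe / Control set: S159A mutant high control, sample median low control / Detection: fluorescence polarization with parallel and perpendicular emission, 525/598 nm / Schedule: 45 min + 60 min at 25 °C / Compound dosing: 8.92 µM, single dose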
# PAFAH1B2 FP inh: PAFAH1B2 enzyme inhibitors, primary screen, biochemical, fluorescence polarization, human; recombinant PAFAH1B2, FP-rhodamine activity probe; inhibition, % at 3.39 µM; hit rate 1.2% among 340,000;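 active = inhibition above the mean of all tested compounds plus 3 SD, cut at about 24% in these data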
# PAFAH2 FP inh: PAFAH2 enzyme inhibitors, primary screen, biochemical, fluorescence polarization, human | Platelet-activating factor acetylhydrolase 2, cytoplasmic (Homo sapiens), Q99487 | inhibition, % at 3.39 µM | recombinant PAFAH2, FP-rhodamine activity probe | hit rate 0.99% among 340,000;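 active = inhibition above the mean over all tested compounds plus 3 SD, cut at about 30% in these data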;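 also: inhibitors block probe labeling of enzyme so polarization drops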
# HTRA1 inh: HTRA1 serine protease inhibitors, primary screen, biochemical, fluorescence polarization, HTS | hit rate 0.5% among 340,000 | recombinant HTRA1, FP-rhodamine activity-based probe | inhibition, % at 5.96 µM | AID 504803, 2011; in the data active = inhibition above about 36%
# PAFAH1B3 inh: PAFAH1B3 enzyme inhibitors, primary screen, biochemical, fluorescence polarization, human. Platelet-activating factor acetylhydrolase IB subunit alpha1 (Homo sapiens), Q15102. recombinant PAFAH1B3, FP-rhodamine probe. inhibition, % at 3.39 µM. hit rate 0.28% among 340,000. AID 492972, 2010;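 active = inhibition above the screen-wide average of all tested compounds plus 3 SD, cut at about 25% in these data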
# Target sequence (Q15102 whole entry, looked up): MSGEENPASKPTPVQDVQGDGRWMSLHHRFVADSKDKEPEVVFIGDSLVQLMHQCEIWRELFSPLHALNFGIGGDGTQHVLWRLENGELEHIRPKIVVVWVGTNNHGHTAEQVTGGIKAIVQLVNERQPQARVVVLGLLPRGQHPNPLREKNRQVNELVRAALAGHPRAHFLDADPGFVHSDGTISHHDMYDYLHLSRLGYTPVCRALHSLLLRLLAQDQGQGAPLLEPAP
# pPAFAH inh: pPAFAH enzyme inhibitors, primary screen, biochemical, fluorescence polarization, human; recombinant pPAFAH, FP-rhodamine probe fluorescence polarization; Platelet-activating factor acetylhydrolase (Homo sapiens), Q13093; hit rate 1.5% among 330,000; inhibition, % at 3.39 µM; AID 463082, 2010;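 active = inhibition above the mean inhibition across the screen plus 3 SD, cut at about 25% in these data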;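 also: inhibitors block binding of the rhodamine activity-based probe so polarization drops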
# mABHD4 conf: ABHD4 inhibitors, retest, confirmation, biochemical, fluorescence polarization, mouse; purified mABHD4, FP-Rh probe fluorescence polarization; hit rate 55% among 1,800; inhibition, % at 8.92 µM; shares compounds with mABHD4 FP;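 active = mean inhibition across replicates above the hit cutoff set in the primary screen, cut at about 30% in these data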
# Hits are given with their value; – = inactive; · = not tested or not shown. Compounds with a hit are over-represented: about 2.8% of the library has one in this group of screens.
SMILES,mABHD4 FP,PAFAH1B2 FP inh,PAFAH2 FP inh,HTRA1 inh,PAFAH1B3 inh,pPAFAH inh,mABHD4 conf
COc1ccc2c3c([nH]c2c1)[C@H](C=C(C)C)N1C(=O)[C@@H]2CCCN2C(=O)[C@@H]1C3,–,·,·,·,·,·,·
O=C(NCCN1CCC2(CC1)C(=O)NCN2c1ccccc1)c1ccc(OC(F)(F)F)cc1,–,·,·,·,·,·,·
Nc1c(Br)cc2c3c(cccc13)-c1ccccc1-2,55.2,·,·,·,·,·,57.4
c1ccc(-c2ccc3c(c2)CNCc2cnnn2-3)cc1,–,·,·,·,·,·,·
COc1ccc(C(=O)N2CCC3(CC2)OCCO3)cc1,–,–,–,–,–,–,·
C=CCn1c(O)c(C(C)=Nc2ccc(N(CC)CC)cc2)c(=O)[nH]c1=O,38.8,–,–,–,–,–,–
COc1ccc2[nH]c(C)c(CCNCc3cccnc3)c2c1,33.7,–,–,–,–,–,–
FC(F)(F)c1ccc(-c2ccc3c(c2)CNCc2cnnn2-3)cc1,33.6,·,·,·,·,·,–
CC1CC(OP(O)(=S)c2ccc(N(C)C)cc2NC(=O)c2cccs2)CC(C)(C)C1 (stereo unspecified),41.4,40.0,–,–,–,–,50.0
S=P(c1ccccc1)(c1ccccc1)c1cnc2ccccn12,–,·,·,·,·,·,·
O=C(c1ccc2c(c1)ncn2C1CCCCCC1)N1CCC2(CC1)OCCO2,–,–,–,–,–,–,·
O=c1[nH]c(=S)[nH]c(O)c1/C=N/N1CCOCC1,–,–,–,–,–,–,·
CC(=O)c1c(O)n(-c2cccc(Cl)c2)c(=O)[nH]c1=O (tested in a mixture with another compound),–,–,–,–,–,–,·
CCC(NC(=O)OCc1ccccc1)P(=O)(Oc1ccccc1)Oc1ccccc1 (stereo unspecified),–,·,·,·,·,·,·
O=C(N/N=C/c1c(O)n(Cc2ccccc2)c(=O)[nH]c1=O)c1ccccc1O,60.8,34.1,46.8,–,32.6,–,38.3
Cc1ncc([N+](=O)[O-])n1CCOC(N)=O,–,–,–,–,–,–,·
Cc1[nH]c2ccc(OC(F)(F)F)cc2c1CCNCc1ccc(Cl)cc1,41.9,–,–,–,–,·,31.1
O=C(N/N=C/c1c(O)n(Cc2ccc(F)cc2)c(=O)[nH]c1=O)c1ccccc1O,33.7,34.5,–,–,–,31.6,51.7
Clc1cc(Cl)cc(CN2Cc3cc(Br)ccc3-n3nncc3C2)c1,–,·,·,·,·,·,·
O=[N+]([O-])c1cc(S(=O)(=O)c2ccc(O)c([N+](=O)[O-])c2)ccc1O,39.9,–,38.5,–,28.8,28.1,31.1
CC[C@H](C)[C@@H]1OC(=O)[C@H](C(C)C)N(C)C(=O)[C@H](C(C)C)NC(=O)[C@@H](C)[C@@H](CCCC#CBr)OC(=O)[C@H](C(C)C)N(C)C(=O)C2CCCN2C1=O (stereo partly specified),–,·,·,·,·,·,·
COc1ccc(Cn2c(O)c(/C=N/NC(=O)c3ccccc3O)c(=O)[nH]c2=O)cc1,30.1,–,–,–,–,26.6,38.5
O=C(NC1CCCCC1)Oc1cc2oc(=O)sc2cc1Cl,30.5,–,–,–,–,–,–
O=C1C(Cl)=CC(=Nc2ccc(O)cc2)C=C1Cl,32.2,–,–,–,–,–,57.9

# Bioassay records (PubChem)
